From ChEMBL document CHEMBL4387734, “Design and synthesis of a novel series of cyanoindole derivatives as potent γ-secretase modulators” (Bioorg Med Chem Lett, 2019)
In brackets after ≈: the same amount, converted by molar mass.

Tests used:
[1] = Inhibition of gamma secretase in mouse Neuro2 cells expressing endogenous levels of amyloid precursor protein assessed as reduction in Abeta42 levels incubated for 18 hrs by sandwich ELISA; format: cell-based
Outline: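 IC50 as concentration reducing Aβ42 by 50%; mean of at least 2 determinations; mouse assay.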

[2] = Drug concentration in mouse brain at 30 mg/kg, po measured after 4 hrs by LC/MS/MS method; format: ADME, organism-based; conditions: read-out: Drug uptake
Outline: (§1)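 Mice dosed orally at 30 mg/kg; plasma and brain sampled 4 h post-dose; compound quantified by qualified research LC–MS/MS; brain/plasma ratio at 4 h.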

[3] = Drug concentration in mouse plasma at 30 mg/kg, po measured after 4 hrs by LC/MS/MS method; format: ADME, organism-based; outline: as §1
[4] = test system: Mus musculus; assay: In vivo inhibition of gamma secretase in mouse assessed as assessed as reduction in Abeta42 levels in brain at 30 mg/kg, po measured after 4 hrs relative to control; format: functional
[5] = Free drug concentration in mouse brain; format: ADME, tissue-based; conditions: in vivo
Outline: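 Free brain concentration calculated as fu,b × total brain level (μM), mouse 30 mg/kg p.o., 4 h.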

[6] = Lipophilicity, log P of the compound; format: physicochemical; conditions: octanol/water
[7] = Metabolic stability in human liver microsomes assessed as compound metabolism at 1 uM incubated for 15 mins; format: ADME, Microsome; conditions: read-out: Drug metabolism
Outline: (§2)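 Compound at 1 μM incubated 15 min with human, mouse or dog liver microsomes; percent metabolized reported.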

[8] = Metabolic stability in mouse liver microsomes assessed as compound metabolism at 1 uM incubated for 15 mins; format: ADME, Microsome; conditions: read-out: Drug metabolism; outline: as §2
[9] = Metabolic stability in dog liver microsomes assessed as compound metabolism at 1 uM incubated for 15 mins; format: ADME, Canis lupus familiaris, Microsome; conditions: read-out: Drug metabolism; outline: as §2
[10] = molecular target: Cytochrome P450 3A4 (Homo sapiens, UniProt P08684); assay: Inhibition of CYP3A4 (unknown origin) using midazolam; format: ADME
[11] = molecular target: Cytochrome P450 2D6 (Homo sapiens, UniProt P10635); assay: Inhibition of CYP2D6 (unknown origin); format: ADME
[12] = molecular target: Cytochrome P450 2C9 (Homo sapiens, UniProt P11712); assay: Inhibition of CYP2C9 (unknown origin); format: ADME
[13] = molecular target: Cytochrome P450 2C19 (Homo sapiens, UniProt P33261); assay: Inhibition of CYP2C19 (unknown origin); format: ADME
[14] = molecular target: T1, Cytochrome P450 1A2 (Homo sapiens, UniProt P05177); assay: Inhibition of CYP1A2 (unknown origin); format: ADME
T1 sequence (P05177 whole entry): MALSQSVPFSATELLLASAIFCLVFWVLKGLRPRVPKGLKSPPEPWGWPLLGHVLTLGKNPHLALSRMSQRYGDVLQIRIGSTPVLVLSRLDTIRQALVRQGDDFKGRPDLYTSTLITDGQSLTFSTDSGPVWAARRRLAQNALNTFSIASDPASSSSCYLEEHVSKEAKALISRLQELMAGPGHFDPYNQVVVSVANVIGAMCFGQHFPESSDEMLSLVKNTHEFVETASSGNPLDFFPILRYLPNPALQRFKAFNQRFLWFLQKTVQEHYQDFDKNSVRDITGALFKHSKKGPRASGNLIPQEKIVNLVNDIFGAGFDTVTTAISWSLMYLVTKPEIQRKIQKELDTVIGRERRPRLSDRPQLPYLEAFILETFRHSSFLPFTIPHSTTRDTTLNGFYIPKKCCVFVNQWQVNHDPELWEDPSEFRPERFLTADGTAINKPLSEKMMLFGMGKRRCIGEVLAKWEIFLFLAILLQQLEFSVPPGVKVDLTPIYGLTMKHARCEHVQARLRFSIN

[15] = molecular target: T2, Cytochrome P450 2C8 (Homo sapiens, UniProt P10632); assay: Inhibition of CYP2C8 (unknown origin); format: ADME
T2 sequence (P10632 whole entry): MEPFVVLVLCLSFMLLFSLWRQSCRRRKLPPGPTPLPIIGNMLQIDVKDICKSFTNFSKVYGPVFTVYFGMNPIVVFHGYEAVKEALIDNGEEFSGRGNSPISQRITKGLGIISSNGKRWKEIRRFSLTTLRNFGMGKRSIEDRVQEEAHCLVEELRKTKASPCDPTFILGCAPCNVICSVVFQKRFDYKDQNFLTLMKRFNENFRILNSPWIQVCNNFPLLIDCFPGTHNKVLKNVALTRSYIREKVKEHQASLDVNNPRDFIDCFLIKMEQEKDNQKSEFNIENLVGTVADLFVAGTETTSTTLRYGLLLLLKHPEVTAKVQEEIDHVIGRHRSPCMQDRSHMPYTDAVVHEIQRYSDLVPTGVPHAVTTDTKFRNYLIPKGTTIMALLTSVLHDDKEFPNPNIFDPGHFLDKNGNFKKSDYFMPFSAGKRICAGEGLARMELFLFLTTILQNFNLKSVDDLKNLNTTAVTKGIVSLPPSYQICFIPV

[16] = molecular target: Voltage-gated inwardly rectifying potassium channel KCNH2 (Homo sapiens, UniProt Q12809); assay: Inhibition of human ERG by receptor binding assay
Outline: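 Receptor binding on human hERG channel; IC50 reported.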

[17] = molecular target: hERG (KCNH2) (Homo sapiens, UniProt Q12809); assay: Inhibition of human ERG assessed as inhibition of IKr current at 3 uM by patch express assay
Outline: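 Human ERG: percent inhibition of IKr current at 3 μM.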

[18] = Kinetic solubility of the compound in pH 7.4 buffer; format: physicochemical; conditions: read-out: Kinetic_solubility
[19] = Ratio of drug concentration in brain to plasma of mouse at 30 mg/kg, po measured after 4 hrs by LC/MS/MS method; format: ADME, organism-based; conditions: read-out: BPR; outline: as §1
[20] = test system: Canis familiaris; assay: In vivo inhibition of gamma secretase in dog assessed as assessed as increase in Abeta38 levels in CSF at 10 mg/kg, po measured after 8 hrs relative to control; format: functional, Canis lupus familiaris; design: scale not given: the % may be the effect or the level left
[21] = Cmax in dog at 10 mg/kg, po after 1.6 hrs; format: ADME, organism-based, Canis lupus familiaris; design: dose 10 mg/kg, route oral; conditions: in vivo
Outline: (§3)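 Dogs given single oral 10 mg/kg dose; plasma concentration followed to obtain Cmax and time of Cmax.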

[22] = Tmax in dog at 10 mg/kg, po; format: ADME, organism-based, Canis lupus familiaris; conditions: in vivo; outline: as §3
[23] = Toxicity in dog assessed as effect on behavior at 10 mg/kg, po; format: organism-based, Canis lupus familiaris; conditions: in vivo
Outline: (§4)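 Single oral 10 mg/kg dose in dog; behaviour and appearance observed; plasma liver enzymes ALT and AST monitored.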

[24] = Toxicity in dog assessed as effect on appearance at 10 mg/kg, po; format: organism-based, Canis lupus familiaris; conditions: in vivo; outline: as §4
[25] = Toxicity in dog assessed as effect on ALT level at 10 mg/kg, po; format: organism-based, Canis lupus familiaris; conditions: in vivo; outline: as §4
[26] = Toxicity in dog assessed as effect on AST level at 10 mg/kg, po; format: organism-based, Canis lupus familiaris; conditions: in vivo; outline: as §4
[27] = Fraction of unbound in rat brain
[28] = test system: Mus musculus; assay: In vivo inhibition of gamma secretase in mouse increase in Abeta38 levels in brain at 30 mg/kg, po measured after 4 hrs relative to control; design: scale not given: the % may be the effect or the level left
[29] = molecular target: Gamma-secretase; assay: Inhibition of gamma secretase in human SKNBE2 cells expressing human APP695 assessed as reduction in Abeta42 levels incubated for 18 hrs by sandwich ELISA
[30] = test system: Canis familiaris; assay: In vivo inhibition of gamma secretase in dog assessed as assessed as reduction in Abeta42 levels in cerebrospinal fluid at 10 mg/kg, po measured after 8 hrs relative to control; conditions: Canis lupus familiaris

Sequence of Voltage-gated inwardly rectifying potassium channel KCNH2 (Q12809 whole entry): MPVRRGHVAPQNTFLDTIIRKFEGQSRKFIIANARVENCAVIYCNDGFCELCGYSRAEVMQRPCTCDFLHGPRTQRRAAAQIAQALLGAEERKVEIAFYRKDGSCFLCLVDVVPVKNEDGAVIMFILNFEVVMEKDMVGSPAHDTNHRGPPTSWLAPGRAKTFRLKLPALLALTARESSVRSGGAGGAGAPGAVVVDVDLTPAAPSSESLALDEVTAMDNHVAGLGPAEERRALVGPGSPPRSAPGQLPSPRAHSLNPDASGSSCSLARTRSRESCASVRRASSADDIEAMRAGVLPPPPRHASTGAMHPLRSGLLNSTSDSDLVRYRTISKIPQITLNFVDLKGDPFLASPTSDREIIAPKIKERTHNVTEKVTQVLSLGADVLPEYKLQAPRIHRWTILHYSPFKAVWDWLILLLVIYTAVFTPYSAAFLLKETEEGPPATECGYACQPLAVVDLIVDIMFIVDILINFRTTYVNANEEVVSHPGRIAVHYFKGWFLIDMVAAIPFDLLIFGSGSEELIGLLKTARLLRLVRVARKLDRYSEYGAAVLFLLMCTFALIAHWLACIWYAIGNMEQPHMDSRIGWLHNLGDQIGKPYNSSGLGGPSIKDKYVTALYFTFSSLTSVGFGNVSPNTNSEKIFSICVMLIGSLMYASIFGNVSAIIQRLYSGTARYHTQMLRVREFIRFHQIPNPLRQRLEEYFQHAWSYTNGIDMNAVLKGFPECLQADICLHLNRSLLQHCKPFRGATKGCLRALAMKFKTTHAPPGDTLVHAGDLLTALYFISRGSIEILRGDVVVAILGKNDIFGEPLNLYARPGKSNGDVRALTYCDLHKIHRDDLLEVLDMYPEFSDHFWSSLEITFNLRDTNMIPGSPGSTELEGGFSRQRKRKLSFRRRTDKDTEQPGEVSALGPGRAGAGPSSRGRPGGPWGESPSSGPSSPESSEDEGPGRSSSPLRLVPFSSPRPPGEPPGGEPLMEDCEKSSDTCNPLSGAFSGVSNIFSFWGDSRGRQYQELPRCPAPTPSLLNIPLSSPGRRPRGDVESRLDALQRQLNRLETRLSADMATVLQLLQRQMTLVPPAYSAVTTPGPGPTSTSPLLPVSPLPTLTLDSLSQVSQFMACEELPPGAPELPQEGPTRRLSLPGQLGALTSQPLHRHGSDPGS
Sequence of hERG (KCNH2) (Q12809 whole entry): as above
Sequence of Cytochrome P450 2C9 (P11712 whole entry): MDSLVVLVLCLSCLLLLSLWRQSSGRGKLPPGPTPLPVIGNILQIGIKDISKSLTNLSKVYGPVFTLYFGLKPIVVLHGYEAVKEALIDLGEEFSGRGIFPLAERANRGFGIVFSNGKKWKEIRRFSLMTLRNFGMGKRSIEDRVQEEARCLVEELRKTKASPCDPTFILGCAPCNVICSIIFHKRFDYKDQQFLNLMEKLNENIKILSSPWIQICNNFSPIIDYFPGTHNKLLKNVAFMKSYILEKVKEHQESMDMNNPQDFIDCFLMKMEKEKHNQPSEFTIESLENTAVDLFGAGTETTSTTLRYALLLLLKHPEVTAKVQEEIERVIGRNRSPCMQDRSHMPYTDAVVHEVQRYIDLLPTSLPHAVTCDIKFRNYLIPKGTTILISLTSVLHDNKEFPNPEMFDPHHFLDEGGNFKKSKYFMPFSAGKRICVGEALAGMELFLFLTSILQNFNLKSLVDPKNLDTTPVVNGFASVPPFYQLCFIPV
Sequence of Cytochrome P450 2C19 (P33261 whole entry): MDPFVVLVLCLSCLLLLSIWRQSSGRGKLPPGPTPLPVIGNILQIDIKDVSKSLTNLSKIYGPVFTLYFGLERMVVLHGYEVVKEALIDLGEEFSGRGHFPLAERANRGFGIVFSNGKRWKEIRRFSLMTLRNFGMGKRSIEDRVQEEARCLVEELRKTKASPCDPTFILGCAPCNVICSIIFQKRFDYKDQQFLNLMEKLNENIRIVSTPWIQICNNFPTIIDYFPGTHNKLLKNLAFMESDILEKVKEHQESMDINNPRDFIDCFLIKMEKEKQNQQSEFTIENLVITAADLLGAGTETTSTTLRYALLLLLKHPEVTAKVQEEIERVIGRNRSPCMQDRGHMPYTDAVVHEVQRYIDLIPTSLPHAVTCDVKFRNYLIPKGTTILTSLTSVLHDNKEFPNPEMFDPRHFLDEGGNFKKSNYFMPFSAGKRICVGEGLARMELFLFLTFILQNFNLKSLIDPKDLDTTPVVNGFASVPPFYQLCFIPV
Sequence of Cytochrome P450 3A4 (P08684 whole entry): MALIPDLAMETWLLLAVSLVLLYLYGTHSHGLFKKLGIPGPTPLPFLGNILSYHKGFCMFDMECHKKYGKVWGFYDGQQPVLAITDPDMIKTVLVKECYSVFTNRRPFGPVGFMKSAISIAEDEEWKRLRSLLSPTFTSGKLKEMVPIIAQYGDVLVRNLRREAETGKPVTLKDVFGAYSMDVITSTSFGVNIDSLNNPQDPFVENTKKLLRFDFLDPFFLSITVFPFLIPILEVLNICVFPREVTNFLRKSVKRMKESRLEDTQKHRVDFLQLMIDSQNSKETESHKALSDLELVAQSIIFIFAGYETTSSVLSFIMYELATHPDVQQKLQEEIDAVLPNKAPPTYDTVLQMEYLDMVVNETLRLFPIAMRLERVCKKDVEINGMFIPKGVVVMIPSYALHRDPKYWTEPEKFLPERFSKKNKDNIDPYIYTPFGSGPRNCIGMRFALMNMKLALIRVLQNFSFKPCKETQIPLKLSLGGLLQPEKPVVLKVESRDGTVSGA
Sequence of Cytochrome P450 2D6 (P10635 whole entry): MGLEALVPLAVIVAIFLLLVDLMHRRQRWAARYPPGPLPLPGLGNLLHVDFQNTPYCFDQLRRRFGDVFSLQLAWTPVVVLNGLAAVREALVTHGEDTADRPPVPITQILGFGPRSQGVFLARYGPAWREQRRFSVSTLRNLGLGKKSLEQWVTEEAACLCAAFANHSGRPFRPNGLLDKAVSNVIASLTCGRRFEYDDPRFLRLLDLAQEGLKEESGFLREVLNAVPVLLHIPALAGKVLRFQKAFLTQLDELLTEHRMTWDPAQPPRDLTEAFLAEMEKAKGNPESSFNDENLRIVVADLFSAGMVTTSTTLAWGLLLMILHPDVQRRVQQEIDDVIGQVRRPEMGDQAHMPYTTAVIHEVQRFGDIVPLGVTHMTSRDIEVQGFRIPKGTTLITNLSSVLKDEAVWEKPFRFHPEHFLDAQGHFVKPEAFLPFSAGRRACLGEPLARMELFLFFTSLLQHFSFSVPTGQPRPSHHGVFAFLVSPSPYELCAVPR

IC50 [1]: 0.017 µM
concentration at 4 h [2]: 8.25 to 12 µM
concentration at 4 h [3]: 8.2 to 12.1 µM
Drug uptake(free) [5]: 0.026 µM
logP [6]: 4.19
metabolised at 0.25 h, 1 µM [7]: 18%
metabolised at 0.25 h, 1 µM [8]: 27%
metabolised at 0.25 h, 1 µM [9]: 29%
IC50 [10]: > 10 µM
IC50 [11]: 9.8 µM
IC50 [12]: 5.9 µM
IC50 [13]: 8.3 µM
IC50 [14]: > 10 µM
IC50 [15]: 1.3 µM
solubility kinetic [18]: 6 µM (≈ 2.41 µg/mL)
Kp at 4 h [19]: 1.46
Cmax [21]: 2.4 µM
Tmax [22]: 1.6 h
Fu [27]: 0.22%
IC50 [29]: 0.014 µM
SMILES: COc1c(C#N)ccc2[nH]c(-c3cn4c(n3)[C@H](c3cccc(F)c3C)OCC4)cc12
inhibition in vivo at 30 mg/kg [4]: 66%
IC50 [16]: 5.29 µM
inhibition at 3 µM [17]: 31%
Activity [20]: 40%
Activity [23]: Non-Toxic
Activity [24]: Non-Toxic
Activity [25]: Non-Toxic
Activity [26]: Non-Toxic
Activity [28]: 40%
inhibition in vivo at 10 mg/kg [30]: 37%
